The values below come from ChEMBL document CHEMBL2429733, “Meroterpenoids with diverse ring systems from the sponge-associated fungus Alternaria sp. JJY-32” (J Nat Prod, 2013).

Counter-ions that a name gives are not always drawn. Active and inactive are the calls of the source. The calls are words filed in the database; no cut-off is given here.

Experiment [1] relates to HL-60. Briefly: Cytotoxicity against human HL60 cells. It is filed as functional, cell-based. The gist of the method:
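Growth of human tumour cells measured by the MTT or SRB method, with adriamycin as the positive control.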

A short description of experiment [2]: Inhibition of LPS-induced NF-kappaB (unknown origin) activation transfected in mouse RAW264.7 cells preincubated for 2 hrs followed by LPS challenge measured after 4 hrs by luciferase reporter gene assay. The experiment is classed as cell-based. The gist of the method: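 RAW264.7 cells were seeded at 2.5 × 10^5 per well and held at 37 °C for 24 h. They were then transiently transfected with pNF-κB-Luc plasmid (0.5 μg/well) using lipofectamine 2000. After 24 h, compounds were added for 2 h, then LPS (0.1 μg/mL) for a further 4 h. Read-out was Steady-Glo luciferase, with PDTC as the positive control, and IC50 was derived.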
In general terms: In a reporter assay the amount or activity of a reporter protein is the signal.

For experiment [3], the system named is A549. Nature of the experiment: Cytotoxicity against human A549 cells.

The IC50 is the concentration at which inhibition is half-maximal. A low value points to inhibition by little substance. On to `C/C(=C\CC[C@]1(C)OC2=C(C[C@@H]1O)C(=O)CC[C@H]2O)CC/C=C(\C)C(=O)O`, for which the outcome in experiment [1] was inactive. For the same compound, the IC50 in experiment [2] is more than 100 µM. Consider `CC(C)=CCC[C@](C)(O)[C@H](O)CC[C@](C)(O)[C@@H]1CC2=C(CC[C@@H](O)C2=O)O1`, for which the outcome in experiment [1] was inactive. The IC50 in experiment [2] was 62 µM.

As to `CO[C@@H]1C[C@H](O)C(O)=C(C/C=C(\C)CC/C=C(\C)CCCC(C)C(=O)O)C1=O` (stereo partly drawn), the result in experiment [1] was inactive. In experiment [2], this compound had a half-maximal inhibitory concentration (IC50) of 42 µM. With `COc1cccc2c1C(=O)c1c(O)c3c(c(O)c1C2=O)C[C@@](O)(C(=O)CO)C[C@@H]3O[C@H]1C[C@H](N)[C@H](O)[C@H](C)O1` [DOXORUBICIN], the IC50 was 0.09 µM in experiment [1] and 0.35 µM in experiment [3]. Consider `S=C(S)N1CCCC1` [PYRROLIDINE DITHIOCARBAMIC ACID, AMMONIUM SALT], for which the IC50 in experiment [2] came out at 3 µM. This counts as single-digit micromolar.

Consider `C/C(=C\CC[C@](C)(O)[C@@H]1CC2=C(O1)[C@H](O)CCC2=O)CC/C=C(\C)C(=O)O`, for which the result in experiment [1] was inactive. The IC50 in experiment [2] stood at 67 µM. Consider `CC(C)=CCC[C@H](C)[C@@H]1CC[C@](C)(O)[C@]12CC1=C(O2)[C@H](O)CCC1=O` [TRICYCLOALTERNARENE A], for which the outcome in experiment [1] was inactive. In addition, the IC50 in experiment [2] was found to be 52 µM. In the case of `CO[C@@H]1C[C@H](O)C(O)=C(C/C=C(\C)CC/C=C(\C)CC/C=C(\C)C(=O)O)C1=O`, the result in experiment [1] was inactive. In experiment [2], this compound yielded an IC50 of 58 µM. On to `C/C(=C\CC[C@@H](C)C1=CC[C@@]2(C)OC3=C(C[C@@H]12)C(=O)[C@H](O)CC3)CO`, for which, in experiment [1], the result was inactive. This compound also showed an IC50 in experiment [2] of 50 µM. With `C/C(=C\CC[C@](C)(O)[C@@H]1CC2=C(CC[C@@H](O)C2=O)O1)CC/C=C(\C)C(=O)O`, in experiment [1], the outcome was inactive. The midpoint of inhibition in experiment [2], the IC50, lay at 85 µM.

Turning to `C/C(C=O)=C\CC[C@@H](C)C1=CC[C@@]2(C)OC3=C(C[C@@H]12)C(=O)[C@H](O)CC3`, the outcome in experiment [1] was inactive. The IC50 in experiment [2] was found to be 39 µM. `C/C(=C\CC[C@](C)(O)[C@@H]1CC2=C(CC[C@@H](O)C2=O)O1)CC[C@@H](O)C(C)(C)O`: in experiment [1], the outcome was inactive. The IC50 in experiment [2] was determined as 70 µM.

Consider `CO[C@@H]1C[C@H](O)C2=C(C[C@H]3[C@H](C(C)(O)CCC=C(C)C)CC[C@@]3(C)O2)C1=O` (stereo partly drawn) [TRICYCLOALTERNARENE B], for which the outcome in experiment [1] was inactive. The same compound yielded an IC50 in experiment [2] of 76 µM. For `C/C(=C\CC[C@]1(C)OC2=C(C[C@@H]1O)C(=O)[C@H](O)CC2)CC/C=C(\C)C(=O)O`, the result in experiment [1] was inactive. The compound also yielded an IC50 in experiment [2] of more than 100 µM.

Regarding `CC(C)=CCCC(C)(O)[C@@H]1CC[C@@]2(C)OC3=C(C[C@@H]12)C(=O)CC[C@H]3O` (stereo partly drawn) [TRICYCLOALTERNARENE C], the result in experiment [1] was inactive. For the same compound, the IC50 in experiment [2] was determined as 75 µM.

As to `COc1ccc(O)c(C/C=C(\C)CC/C=C(\C)CC[C@@H](O)C(C)(C)O)c1O` [(+)-MONOCYCLOALTERNARENE A], the outcome in experiment [1] was inactive. The compound also yielded an IC50 in experiment [2] of 45 µM. In the case of `C/C(=C\Cc1cc(C(=O)O)cc(O)c1O)CC/C=C(\C)CC[C@@H](O)C(C)(C)O` [(+)-MONOCYCLOALTERNARENE B], the result in experiment [1] was inactive. The compound further registered an IC50 in experiment [2] of 47 µM.
